Read-outs that look alike come from different tables or passages of the source. Each block holds one molecule with its values, some of them ahead of it.
Columns and labels:
CYP3A5 = settings: human liver microsomes and human CYP expression system; cited from earlier work
[1] = tested on: mineralocorticoid receptor (MR); settings: in vitro, cited from earlier work
[2] = Study 1: single-dose esaxerenone pharmacokinetics alone and with itraconazole; assay type: in vivo, healthy Japanese subjects
Outline: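 Healthy Japanese males, 20–45 y, BMI 18.5–<25 kg m−2. Oral 2.5 mg tablet with 200 mL water, fasted (≥10 h before, 4 h after), on Day 1. CYP3A inhibitor 200 mg twice on Day 8, then once daily Days 9–16. Day 13 co-dose given fasted. Plasma sampled predose to 96 h, extracted by SPE, assayed by LC–MS/MS. Noncompartmental PK; GLSM ratios with 90% CI.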

[3] = assay type: in vivo, healthy Japanese subjects
Outline: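 Healthy Japanese males, 20–45 y. Oral 5 mg, fasted, Day 1. CYP3A inducer 600 mg orally once daily before breakfast for 9 days from Day 8; Day 13 dose given fasted 2 h after inducer. Plasma taken predose to 96 h (1700 g, 10 min, 4 °C; stored ≤−20 °C). Parent and metabolites M1, M4, M11 by SPE–LC–MS/MS. Noncompartmental analysis; GLSM ratios, 90% CI.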

[4] = Study 2 safety and tolerability; assay type: in vivo, healthy Japanese subjects
Outline: (§1)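 Healthy Japanese males, 20–45 y. Safety was assessed from adverse events, laboratory tests, vital signs (BP, pulse rate, body temperature) and 12-lead ECG. Adverse events were coded by MedDRA/J (versions 19.0 and 19.1) System Organ Class and Preferred Term. Safety set was all consenting subjects given at least 1 dose of any study drug.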

CYP3A4 = settings: human liver microsomes and human CYP expression system; cited from earlier work
[5] = Study 1 safety and tolerability; assay type: in vivo, healthy Japanese subjects; settings: for Blood creatine phosphokinase increased, TEAE / Eosinophil count increased, TEAE / Rash, TEAE: n = 20
Outline: as §1

[6] = esaxerenone 20 mg; ref unpublished data on file, Daiichi Sankyo Co., Ltd.; cited from earlier work
[7] = cited from earlier work
[8] = tested on: breast cancer resistance protein; settings: in vitro; cited from earlier work
[9] = cited from earlier work; remark: listed apart in the source
P‐glycoprotein (P‐gp) = settings: in vitro; cited from earlier work
[10] = cited from earlier work; remark: listed apart in the source
human MR = settings: read-out: half-maximal inhibitory concentration for the transcriptional activity of human MR; in vitro; cited from earlier work
[11] = in the presence of ketoconazole; cited from earlier work
[12] = (esaxerenone + itraconazole)/(esaxerenone alone), 2.5 mg
[13] = esaxerenone 2.5 mg + itraconazole, n = 20
[14] = esaxerenone 2.5 mg single oral dose + itraconazole 200 mg, n = 20
[15] = esaxerenone 2.5 mg single oral dose, alone, n = 20
[16] = esaxerenone 2.5 mg, alone, n = 20
[17] = (esaxerenone + rifampicin)/(esaxerenone alone), 5 mg
[18] = coadministration with rifampicin vs esaxerenone alone
[19] = esaxerenone 5 mg + rifampicin, n = 11
[20] = esaxerenone 5 mg single oral dose + rifampicin 600 mg once daily, n = 11
[21] = esaxerenone 5 mg single oral dose, alone, n = 11
[22] = esaxerenone 5 mg, alone, n = 11
[23] = Study 2, esaxerenone 5 mg + rifampicin, n = 11
[24] = Study 2, esaxerenone 5 mg alone, n = 12
[25] = Study 1, esaxerenone 2.5 mg + itraconazole
[26] = Study 1, esaxerenone 2.5 mg alone

AUCinf GLSM ratio (90% CI) [2, 12]: 1.53 (1.45, 1.62)
Cmax GLSM ratio (90% CI) [2, 12]: 1.13 (1.05, 1.20)
AUCinf GLSM ratio (90% CI) ([2]; (esaxerenone + itraconazole)/(esaxerenone alone), 2.5 mg, listed as esaxerenone): 1.53 (1.45–1.62)
increase in esaxerenone Cmax ([2]; coadministration of itraconazole vs esaxerenone alone): 12.6%
AUCinf, GLSM [2, 13]: 976 ng·h/mL
Cmax, GLSM [2, 13]: 41.0 ng/mL
AUCinf, arithmetic mean (SD) [2, 14]: 996 (219) ng h mL^−1
CL/F, arithmetic mean (SD) [2, 14]: 2.61 (0.477) L h^−1
Cmax, arithmetic mean (SD) [2, 14]: 41.7 (8.46) ng mL^−1
t1/2, arithmetic mean (SD) [2, 14]: 25.9 (4.21) h
tmax, median (range) [2, 14]: 2.00 (1.00–4.00) h
AUCinf, arithmetic mean (SD) [2, 15]: 648 (121) ng h mL^−1
CL/F, arithmetic mean (SD) [2, 15]: 3.98 (0.696) L h^−1
t1/2, arithmetic mean (SD) [2, 15]: 20.7 (3.96) h
tmax, median (range) [2, 15]: 2.25 (1.50–4.00) h
Cmax, arithmetic mean (SD) ([2]; esaxerenone 2.5 mg single oral dose, alone, n = 20, plasma): 36.7 (5.36) ng mL^−1
AUCinf, GLSM [2, 16]: 637 ng·h/mL
Cmax, GLSM [2, 16]: 36.4 ng/mL
AUCinf GLSM ratio (90% CI) [3, 17]: 0.312 (0.297, 0.328)
Cmax GLSM ratio (90% CI) [3, 17]: 0.659 (0.599, 0.724)
decrease in esaxerenone Cmax [3, 18]: 34.1%
fold reduction of esaxerenone AUCinf [3, 18]: approximately 0.3 fold
AUCinf, GLSM [3, 19]: 350 ng·h/mL
Cmax, GLSM [3, 19]: 47.2 ng/mL
AUCinf, arithmetic mean (SD) [3, 20]: 351 (24.8) ng h mL^−1
CL/F, arithmetic mean (SD) [3, 20]: 14.3 (1.01) L h^−1
Cmax, arithmetic mean (SD) [3, 20]: 47.6 (6.22) ng mL^−1
t1/2, arithmetic mean (SD) [3, 20]: 8.63 (1.67) h
tmax, median (range) [3, 20]: 2.50 (1.00–4.00) h
AUCinf, arithmetic mean (SD) [3, 21]: 1130 (150) ng h mL^−1
CL/F, arithmetic mean (SD) [3, 21]: 4.50 (0.634) L h^−1
t1/2, arithmetic mean (SD) [3, 21]: 16.6 (2.38) h
tmax, median (range) [3, 21]: 2.50 (1.50–3.50) h
Cmax, arithmetic mean (SD) ([3]; esaxerenone 5 mg single oral dose, alone, n = 11, plasma): 72.4 (10.1) ng mL^−1
AUCinf, GLSM [3, 22]: 1121 ng·h/mL
Cmax, GLSM [3, 22]: 71.7 ng/mL
Structure (SMILES): Cc1c(C(=O)Nc2ccc(S(C)(=O)=O)cc2)cn(CCO)c1-c1ccccc1C(F)(F)F [Esaxerenone]
involvement of CYP3A5 in oxidative metabolism (CYP3A5): involved in the oxidative metabolism
MR affinity relative to eplerenone ([1]; fold greater than eplerenone): 4 fold
MR affinity relative to spironolactone ([1]; fold greater than spironolactone): 76 fold
serious AEs ([4]; Study 2): No serious AEs
Blood creatine phosphokinase increased, TEAE [4, 23]: 0 number of subjects (%)
Eosinophil count increased, TEAE [4, 23]: 1 (9.1) number of subjects (%)
Rash, TEAE [4, 23]: 0 number of subjects (%)
Blood creatine phosphokinase increased, TEAE [4, 24]: 0 number of subjects (%)
Eosinophil count increased, TEAE [4, 24]: 0 number of subjects (%)
Rash, TEAE [4, 24]: 1 (8.3) number of subjects (%)
subjects reporting TEAEs ([4]; Study 2, whole study): 2 subjects
safety and tolerability (in words) ([4]; administered concomitantly with rifampicin): safe and well tolerated
involvement of CYP3A4 in oxidative metabolism (CYP3A4): involved in the oxidative metabolism
serious AEs ([5]; Study 1): No serious AEs
Blood creatine phosphokinase increased, TEAE [5, 25]: 0 number of subjects (%)
Eosinophil count increased, TEAE [5, 25]: 0 number of subjects (%)
Rash, TEAE [5, 25]: 0 number of subjects (%)
Blood creatine phosphokinase increased, TEAE [5, 26]: 1 (5.0) number of subjects (%)
Eosinophil count increased, TEAE [5, 26]: 0 number of subjects (%)
Rash, TEAE [5, 26]: 0 number of subjects (%)
subjects reporting TEAEs ([5]; Study 1, whole study): 1 subject
safety and tolerability (in words) ([5]; administered concomitantly with itraconazole): safe and well tolerated
mean plasma concentrations, Japanese vs Caucasian subjects [6]: similar
absolute bioavailability [7]: approximately 90%
substrate of breast cancer resistance protein [8]: substrate
tolerability ([9]; both dosages (2.5 and 5 mg d^−1)): well tolerated
clinical efficacy vs eplerenone 50 mg d^−1 ([9]; esaxerenone 2.5 mg d^−1, essential hypertension): noninferior
clinical efficacy of 5 mg d^−1 dosage vs 2.5 mg d^−1 dosage ([9]; essential hypertension): superior
substrate of P-glycoprotein (P‐glycoprotein (P‐gp)): substrate
proportion of unchanged drug excreted in faeces ([10]; 14C-labelled esaxerenone): 18.7%
proportion of unchanged drug excreted in urine ([10]; 14C-labelled esaxerenone): 1.6%
overall excretion rate of oxidised metabolites ([10]; metabolite profiles in faeces and urine): about 30 % of the total dose

Structure (SMILES): COC(=O)[C@@H]1CC2=CC(=O)CC[C@]2(C)[C@@]23O[C@@H]2C[C@@]2(C)[C@@H](CC[C@@]24CCC(=O)O4)[C@H]13 [eplerenone]
IC50 (human MR): 970 nM
increase in eplerenone exposure [11]: 5 fold
